Measurements: ChEMBL document CHEMBL5674889, “Enhanced JunD/RSK3 signalling due to loss of BRD4/FOXD3/miR-548d-3p axis determines BET inhibition resistance” (2020)
The source made the active and inactive calls.

What was measured:
MDA-MB-231 [1] = assay: Antiproliferative activity in human JUND-overexpressing MDA-MB-231 cells assessed as cell viability at 1 uM by CellTiter-Glo luminescent cell viability assay; format: functional, cell-based
Outline: (§1)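 Stable JUND-knockdown (shRNA, puromycin 1.0 μg/ml selection) or JUND-overexpressing clones and vector controls, seeded 3000 cells/well and adhered overnight, then given DMSO or JQ1 (1 μM) for 48 h. Read-out CellTiter-Glo luminescence normalized to DMSO control; triplicates, mean ± SD, one-way ANOVA.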

MDA-MB-231 [2] = assay: Antiproliferative activity in human MDA-MB-231 cells assessed as cell growth in the presence of AZ5104 at 1 uM by CellTiter-Glo luminescent cell viability assay; format: functional, cell-based
Outline: (§2)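 BLBC cells seeded at 3000/well, adhered overnight, then exposed to JQ1 (1 μM) with or without an EGFR inhibitor (1 μM) for 48 h; control and RPS6KA2-shRNA clones tested. Viability by CellTiter-Glo luminescence, background-subtracted and normalized to DMSO-treated control; triplicates, mean ± SD, one-way ANOVA against JQ1 alone.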

BT-549 [3] = assay: Antiproliferative activity in human JunD-overexpressing BT-549 cells assessed as cell growth in the presence of osimertinib at 1 uM by CCK-8 assay; format: functional, cell-based
MDA-MB-231 [4] = assay: Antiproliferative activity in human MDA-MB-231 cells assessed as cell growth in the presence of EAI045 at 1 uM by CellTiter-Glo luminescent cell viability assay; format: functional, cell-based; outline: as §2
BT-549 [5] = assay: Effect on induction of RPS6KA2 transcription in human BT-549 cells assessed as enhanced luciferase activity at 1 uM for 6 hrs by Luciferase reporter assay; format: functional, cell-based
Outline: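 Control or JunD-shRNA BLBC cells were transfected with the RPS6KA2 enhancer luciferase reporter (FuGene 6, 24 h) and then treated with DMSO or JQ1 1 μM for 6 h. Dual-luciferase read-out given as fold induction over vector control. Three experiments in triplicate.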

BT-549 [6] = assay: Antiproliferative activity in human JUND-overexpressing BT-549 cells assessed as cell viability at 1 uM by CellTiter-Glo luminescent cell viability assay; format: functional, cell-based; outline: as §1
MDA-MB-231 [7] = assay: Induction of apoptosis in human MDA-MB-231 cells over expressing RSK3 assessed as late apoptotic cells at 1 uM by Annexin V-FITC flow cytometric analysis (reference value: 1.45%); format: functional
Outline: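 Stable clones (vector, RSK3-overexpressing or RPS6KA2-knockdown) treated ± JQ1 1 μM. Cells washed twice in PBS, resuspended at 1 × 10^6 cells/ml in binding buffer, stained with Annexin V-FITC and propidium iodide for 10 min at room temperature in the dark, then read by flow cytometry. Three independent experiments; one-way ANOVA.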

MDA-MB-231 [8] = assay: Antiproliferative activity in human MDA-MB-231 cells assessed as inhibition of cell growth at 1 uM by CCK-8 assay; format: functional, cell-based
MDA-MB-231 [9] = assay: Antiproliferative activity in human JunD-overexpressing MDA-MB-231 cells assessed as cell growth in the presence of osimertinib at 1 uM by CCK-8 assay; format: functional, cell-based
Outline: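 Vector control, RSK3- or JunD-overexpressing cells seeded 3000/well, adhered overnight, then treated with JQ1 alone or combined with kinase inhibitors for 48 h; growth by CCK-8, normalized to DMSO control; triplicates, mean ± SD.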

Measured: Activity

Cc1sc2c(c1C)C(c1ccc(Cl)cc1)=N[C@@H](CC(=O)OC(C)(C)C)c1nnc(C)n1-2
2.9%: MDA-MB-231 [7]
active: all other assays above
